Sampled rows, rich in hits. Any-hit rate of the full collection: about 4.1%.
ATG4B inhibitor: ATG4B (human) cysteine protease inhibition. inhibition, % at 8.33 µM. 0.51% of 340,000 active. ATG4B cleavage of LC3-PLA2, NBD-HPC fluorescence, 1 h. Q9Y4P1. AID 504462; in the data active means inhibition above about 40%
SMARCA2 act: increases SMARCA2 function in MMTV reporter cells; MG213 cells, MMTV-luciferase reporter, dexamethasone, overnight; activation, % at 9.1 µM; 1% of 370,000 active; AID 652017; in the data active means activation above about 7.8%;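 further: 0% = vehicle wells and 100% = reference activator wells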
MPTP block: permeability transition pore inhibition; AID 602449; 1.4% of 360,000 active; isolated mouse mitochondria, Ca2+ swelling absorbance, 30 min; inhibition, % at 10 µM;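 active means inhibition of 50% or more, scaled per plate between neutral and stimulator controls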;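 further: 0% = DMSO wells given calcium and 100% = 1 mM EGTA wells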
MC4R ag barr: agonists of human melanocortin 4 receptor (MC4R) beta-arrestin; U2OS MC4R beta-arrestin complementation, luminescence; percent of melanotan II response, DMSO zero; 0.98% of 360,000 active; activation, % at 8.9 µM; AID 540308; P32245;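 active means activation above a per-plate cutoff, the mean activation of sample wells on that plate plus 3 SD, cut at about 8% in these data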
Target sequence (P32245 whole entry, looked up): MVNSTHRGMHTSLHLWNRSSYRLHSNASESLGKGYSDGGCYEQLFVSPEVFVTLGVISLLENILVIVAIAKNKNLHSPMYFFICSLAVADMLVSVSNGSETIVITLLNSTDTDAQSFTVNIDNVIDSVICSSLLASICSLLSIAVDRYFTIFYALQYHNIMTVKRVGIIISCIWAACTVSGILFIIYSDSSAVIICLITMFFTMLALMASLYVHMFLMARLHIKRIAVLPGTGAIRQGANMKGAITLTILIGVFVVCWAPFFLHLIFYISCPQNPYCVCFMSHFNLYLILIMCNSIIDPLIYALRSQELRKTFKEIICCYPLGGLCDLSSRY
MC4R antag cAMP: blocks human MC4R cAMP signaling | inhibition, % at 6.5 µM | 0.48% of 360,000 active | AID 540295 | P32245 | MC4R-expressing cells, MTII-stimulated cAMP, LANCE TR-FRET;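 active means inhibition above its plate's cutoff, the mean of tested wells on that plate plus 3 SD, cut at about 29% in these data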;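 further: 0% = Melanotan II alone and 100% = Melanotan II plus saturating MCL0020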
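System: U2OS cells stably expressing human melanocortin 4 receptor (MC4R). Reagent: Melanotan II challenge after compound preincubation. Doses: 6.5 µM. Times: 30-min compound, 1-h challenge, 1-h detection, room temperature. Measured by: TR-FRET with Eu-cAMP and labeled anti-cAMP, 671 nm. Replicates: singlicate.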
MPTP counter: membrane potential counter-screen of mitochondrial pore inhibitors. shares compounds with MPTP block. isolated mitochondria, Rhodamine 123 fluorescence. inhibition, % at 10 µM. 78% of 5,000 active; in the data active means inhibition above about 22%;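 further: 0% = DMSO vehicle and 100% = positive control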
MPTP abs DR: MPTP inhibition, dose response swelling confirmation; shares compounds with MPTP block; isolated mitochondria swelling, absorbance; IC50, µM; 58% of 780 active; AID 651561; in the data active means IC50 below about 20 µM
MPTP counter DR: counter-screen for mitochondrial permeability transition pore inhibitors, dose response. shares compounds with MPTP block. 49% of 780 active. isolated mitochondria counterscreen, fluorescence read-out. AID 651564. IC50, µM; in the data active means IC50 below about 80 µM
An asterisk follows results filed as active; i = inactive; · = no result shown; + = active, no number.

SMILES	ATG4B inhibitor	SMARCA2 act	MPTP block	MC4R ag barr	MC4R antag cAMP	MPTP counter	others
O=C1c2cccc(OCC(=O)N3CCCc4ccccc43)c2CCN1Cc1cccnc1	2	-3	82*	3	1	34*
N#Cc1cccc(NC(=O)COc2ccc(-n3ccnc3)cc2)c1	0	-4	62*	-3	12	20	MPTP abs DR=i;MPTP counter DR=19*
COc1ccc(CN2CN3CCc4ccccc4C3CS2(=O)=O)cc1 (stereo unspecified)	·	-1	·	·	·	·
O=C(COC(=O)c1ccc(Sc2ncn[nH]2)c([N+](=O)[O-])c1)Nc1cccc(Cl)c1F	·	-1	·	·	·	·
O=C(CSc1nc2ccccc2o1)Nc1nc2c(s1)CCCC2	-7	-7	84*	-2	-3	64*
CCS(=O)(=O)c1ccc2oc(Nc3ccc(OC)cc3)nc2c1	2	-1	2	-2	2	·
CCCCN1CC(COc2ccc(OC)cc2)OCCS1(=O)=O (stereo unspecified)	·	-2	·	·	·	·
O=C(Cn1nc2ccccc2n1)N/N=C/c1cc(Cl)cc([N+](=O)[O-])c1O	13	0	-2	-6	12	·
O=C(OCCN1CCN(C2CN(Cc3cn(Cc4ccccc4C(F)(F)F)nn3)S(=O)(=O)C2)CC1)c1cc2ccccc2o1 (stereo unspecified)	·	2	·	·	·	·
CN(C)[C@H]1CCN(c2cccc3c2S(=O)(=O)N2CC[C@@H](C2)O3)C1	·	-2	·	·	·	·
NC(=O)c1ncn([C@@H]2O[C@H](C(=O)N[C@H](Cc3ccccc3)C(=O)N3CCN(CC(=O)Nc4ccccn4)CC3)[C@@H](O)[C@H]2O)n1	·	1	·	·	·	·
O=C(NNc1cccc(Cl)n1)Nc1cccc(C(F)(F)F)c1	9	0	70*	4	-2	72*
COC(=O)C1=NN(C(=O)c2cccc(Br)c2)C(O)(c2ccc(Cl)cc2)C1 (stereo unspecified)	16	4	67*	-5	-4	73*
CCCCCCCCCc1nc2sc3c(c2c(=O)n1NC(=O)c1ccccc1[N+](=O)[O-])CC(C)(C)OC3	-10	-1	87*	0	7	63*
COc1cc(-c2nnc(SCC(=O)N3C(C)CCCC3C)o2)cc(OC)c1OC (stereo unspecified)	·	3	·	·	·	·
C[C@@H]1CN(c2ccc(N3CCN(C(=O)OC(C)(C)C)C[C@@H]3C)cc2C#N)CCN1Cc1ccccc1	·	-3	·	·	·	·
Cc1ccc(NC(=S)NC(C)CCc2ccccc2)cc1C (stereo unspecified)	3	-3	86*	1	10	97*
N#Cc1c(N)nc(Sc2ccc(Cl)cc2)c(C#N)c1-c1ccccc1Cl	1	-6	76*	3	7	56*
CCc1ccc(OCC(O)CN2CCC(CN3C(=O)c4cccc5cccc(c45)C3=O)CC2)cc1 (stereo unspecified)	3	-2	84*	1	7	0	MPTP abs DR=4.9*;MPTP counter DR=20*
CCc1ccc(OC)c(S(=O)(=O)Nc2ccc(Cc3ccncc3)cc2)c1	-3	-6	79*	-1	8	83*
COc1ccc(-c2nnc(SCc3c(F)cccc3F)n2N)cc1	·	4	·	·	·	·
COC(=O)[C@]12C[C@H](CC(=O)N3CCC(c4ccccc4)CC3)C(=O)N(CCc3ccc(OC)c(OC)c3)C1=C[C@H](C(C)C)O[C@@H]2C1CC1	·	0	·	·	·	·
O=C(COc1ccc2ccccc2c1)Nc1ccncc1	-12	-5	98*	0	1	100*
O=C(CSc1nc(-c2cccs2)cc(C(F)(F)F)n1)Nc1cc(OCC(F)(F)F)cc([N+](=O)[O-])c1	-2	-4	100*	6	11	79*
Oc1ccccc1Nc1nc(NCC2CCCO2)c2ccccc2n1 (stereo unspecified)	-17	-2	6	-2	6	·
SMILES	ATG4B inhibitor	SMARCA2 act	MPTP block	MC4R ag barr	MC4R antag cAMP	MPTP counter	others
CN(Cc1ccccc1)C(=O)c1cccc(NC(=O)Cc2cccc(NC(=O)C3CCN(C(=O)CCc4ccccc4)CC3)c2)c1	·	-3	·	·	·	·
CN(C)c1ccc(C(=O)NC2CCCCN(Cc3cccc(Cl)c3)C2=O)cc1 (stereo unspecified)	·	0	·	·	·	·
CCOC(=O)c1cn[nH]c1NC(=S)Nc1ccc(Cl)cc1	-5	-1	66*	2	26	65*
COC(=O)[C@]12C[C@H](CC(=O)N3CCN(C(=O)c4ccco4)CC3)C(=O)N(Cc3ccco3)C1=C[C@H](C(C)C)O[C@@H]2C1CC1	·	-1	·	·	·	·
O=C(CN1C(=O)C2CCCCN2C(=O)c2ccccc21)N1CCCC1 (stereo unspecified)	·	-6	·	·	·	·
Cc1nn(C)c2ncc(C(=O)c3ccccc3O)cc12	1	-1	0	0	6	·
S=C(Nc1ccccc1)Nc1ccc(OCc2ccc(Cl)cc2Cl)cc1	2	-10	85*	3	1	89*
O=S(=O)(Nc1nc2ccccc2nc1Nc1ccc2c(c1)OCO2)c1ccc(F)cc1	0	-2	51*	0	13	4	MPTP abs DR=4.1*;MPTP counter DR=<2.5*
O=c1oc2ccccc2c(Nc2ccc3ccccc3c2)c1[N+](=O)[O-]	2	·	62*	-2	-3	78*
COc1cccc(OCCNC(=O)CSc2ccc(C(F)(F)F)cc2[N+](=O)[O-])c1	-2	-1	76*	3	0	46*
CC1(C(=O)NCc2ccccc2)CN(S(C)(=O)=O)CC(=O)N1C1CC1 (stereo unspecified)	·	-3	-2	·	·	·
O=C(NCCc1ccc(Cl)cc1)c1ccc2c(c1)ncn2C1CCCCC1	·	-7	·	·	·	·
Cc1cc(C)nc(N/N=C/c2cccc(Cl)c2)n1	-5	2	-1	-3	-8	·
COc1ccc(NC(=O)c2cc3n(n2)C(C(F)(F)F)CC(c2ccc(OC)cc2)N3)cc1 (stereo unspecified)	1	2	-2	5	11	·
CCCCCCCCN1C(=O)[C@@H](CC(=O)NCCC(C)C)C[C@@]2(C(=O)OC)C1=C[C@H](C(C)(C)C)O[C@@H]2C	·	7	·	·	·	·
CCC(C)[C@H]1CN=C(N)N1CCc1cccc2ccccc12 (stereo partly specified)	0	-2	90*	1	3	0	MPTP abs DR=6.5*;MPTP counter DR=30*
Cc1nn(C)c(C)c1NC(=O)Nc1cccc(C(F)(F)F)c1	-4	-1	72*	-2	8	54*
COc1ccc(CCNCC(O)COc2ccc(OC)cc2C(C)(C)C)cc1 (stereo unspecified)	-3	1	80*	8	1	-18	MPTP abs DR=6.2*;MPTP counter DR=41*
CC(C)N1Cc2nnn(Cc3ccccc3)c2-c2cc(N3CCCC3)ccc2S1(=O)=O	·	-2	·	·	·	·
